According to ChEMBL document CHEMBL2177065, “14-Alkoxy- and 14-acyloxypyridomorphinans: μ agonist/δ antagonist opioid analgesics with diminished tolerance and dependence side effects” (J Med Chem, 2012):
pEC50, pKi: −log10 of the molar value. Active and inactive are the calls of the source.

How the values were obtained:
Mu-type opioid receptor [1] = target: T1, Mu-type opioid receptor (Homo sapiens, UniProt P35372); test: Agonist activity at human mu opioid receptor expressed in CHO cells assessed as [35S]GTPgammaS binding at 10 uM by scintillation counting analysis; format: functional, cell-based
T1 sequence (P35372 whole entry): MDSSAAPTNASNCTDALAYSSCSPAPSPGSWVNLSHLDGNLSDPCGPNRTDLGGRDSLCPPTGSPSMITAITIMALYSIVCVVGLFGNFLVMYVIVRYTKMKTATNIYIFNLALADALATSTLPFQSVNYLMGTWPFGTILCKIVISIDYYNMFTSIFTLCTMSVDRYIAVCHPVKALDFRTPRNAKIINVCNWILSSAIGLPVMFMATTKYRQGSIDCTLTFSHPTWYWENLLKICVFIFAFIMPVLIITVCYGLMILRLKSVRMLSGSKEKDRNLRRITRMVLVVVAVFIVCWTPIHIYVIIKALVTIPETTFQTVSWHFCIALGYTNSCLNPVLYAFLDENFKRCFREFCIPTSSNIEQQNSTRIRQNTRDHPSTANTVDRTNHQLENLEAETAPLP
How it was run: (§1)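 Human KOR or MOR in CHO cell membranes (50 µg protein), 3 h at 25 °C, pH 7.4 Tris buffer with 100 mM NaCl, 10 mM MgCl2, 1 mM EDTA, 1 mM DTT, 0.1% BSA, GDP 40 µM and [35S]GTP-γ-S 50 pM. Stimulation = (S−B)/B×100, with Emax relative to U69,593 (KOR) or DAMGO (MOR). Curves were ten points, ≥3 experiments pooled. Antagonist Ke was taken from the shift in standard agonist EC50.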

[2] = tested on: Delta-type opioid receptor; test: Agonist activity at delta opioid receptor expressed in rat/mouse NG108-15 cells assessed as [35S]GTPgammaS binding at 10 uM by scintillation counting analysis; format: functional, cell-based
How it was run: (§2)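 NG108-15 cell membranes (50 µg protein), 3 h at 25 °C, pH 7.4 Tris buffer with 100 mM NaCl, 10 mM MgCl2, 1 mM EDTA, 1 mM DTT, 0.1% BSA, GDP 40 µM and [35S]GTP-γ-S 50 pM. Nonspecific binding with 40 µM GTP-γ-S; filtration and scintillation counting. Stimulation = (S−B)/B×100, with Emax relative to DADLE. Curves were ten points, ≥3 experiments pooled. Ke was taken from the shift in standard agonist EC50.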

Homo sapiens [3] = species: Homo sapiens; test: Selectivity ratio of Ki for human kappa opioid receptor to Ki for human delta opioid receptor
Homo sapiens [4] = species: Homo sapiens; test: Selectivity ratio of Ki for human mu opioid receptor to Ki for human delta opioid receptor
[5] = target: T2, Kappa-type opioid receptor (Homo sapiens, UniProt P41145); test: Displacement of [3H]U69,593 from human kappa opioid receptor expressed in CHO cells by scintillation counting analysis; format: cell-based
T2 sequence (P41145 whole entry): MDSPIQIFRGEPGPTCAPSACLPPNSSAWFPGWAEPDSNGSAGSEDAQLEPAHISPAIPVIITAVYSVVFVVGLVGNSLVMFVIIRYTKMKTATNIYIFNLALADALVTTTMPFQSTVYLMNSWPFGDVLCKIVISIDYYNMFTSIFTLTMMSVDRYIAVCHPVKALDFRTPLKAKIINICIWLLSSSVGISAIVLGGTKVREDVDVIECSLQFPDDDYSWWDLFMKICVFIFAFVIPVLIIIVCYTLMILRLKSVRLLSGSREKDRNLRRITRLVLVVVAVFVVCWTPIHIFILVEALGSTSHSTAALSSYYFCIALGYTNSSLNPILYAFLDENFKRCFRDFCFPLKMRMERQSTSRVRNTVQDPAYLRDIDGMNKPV

Mu-type opioid receptor [6] = target: T1, Mu-type opioid receptor; test: Displacement of [3H]DAMGO from human mu opioid receptor expressed in CHO cells by scintillation counting analysis; format: cell-based
[7] = target: Delta-type opioid receptor (Homo sapiens, UniProt P41143); test: Displacement of [3H]DADLE from human delta opioid receptor expressed in CHO cells by scintillation counting analysis; format: cell-based
Delta-type opioid receptor (Homo sapiens, UniProt P41143), sequence (P41143 whole entry): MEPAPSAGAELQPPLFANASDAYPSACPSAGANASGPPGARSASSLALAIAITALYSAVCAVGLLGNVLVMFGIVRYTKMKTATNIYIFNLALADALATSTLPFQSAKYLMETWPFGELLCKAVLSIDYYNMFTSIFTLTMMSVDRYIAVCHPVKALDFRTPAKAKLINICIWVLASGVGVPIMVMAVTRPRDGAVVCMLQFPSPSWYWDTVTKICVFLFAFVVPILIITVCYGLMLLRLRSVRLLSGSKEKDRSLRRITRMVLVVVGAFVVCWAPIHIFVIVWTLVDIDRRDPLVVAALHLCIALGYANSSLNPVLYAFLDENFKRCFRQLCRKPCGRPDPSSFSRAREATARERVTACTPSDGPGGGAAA

[8] = target: T2, Kappa-type opioid receptor; test: Agonist activity at human kappa opioid receptor expressed in CHO cells assessed as [35S]GTPgammaS binding at 10 uM by scintillation counting analysis; format: functional, cell-based; how it was run: as §1
[9] = tested on: Delta-type opioid receptor; test: Antagonist activity at delta opioid receptor expressed in rat/mouse NG108-15 cells assessed as [35S]GTPgammaS binding by scintillation counting analysis; format: functional, cell-based; how it was run: as §2
[10] = target: T2, Kappa-type opioid receptor; test: Agonist activity at human kappa opioid receptor expressed in CHO cells assessed as [35S]GTPgammaS binding by scintillation counting analysis relative to U69,593; format: functional, cell-based; how it was run: as §1
[11] = target: T2, Kappa-type opioid receptor; test: Agonist activity at human kappa opioid receptor expressed in CHO cells assessed as [35S]GTPgammaS binding by scintillation counting analysis; format: functional, cell-based; how it was run: as §1
Mu-type opioid receptor [12] = target: T1, Mu-type opioid receptor; test: Agonist activity at human mu opioid receptor expressed in CHO cells assessed as [35S]GTPgammaS binding by scintillation counting analysis relative to DAMGO; format: functional, cell-based; how it was run: as §1
Mu-type opioid receptor [13] = target: T1, Mu-type opioid receptor; test: Agonist activity at human mu opioid receptor expressed in CHO cells assessed as [35S]GTPgammaS binding by scintillation counting analysis; format: functional, cell-based; how it was run: as §1
[14] = Agonist activity at delta opioid receptor expressed in rat/mouse NG108-15 cells assessed as [35S]GTPgammaS binding by scintillation counting analysis relative to DADLE; format: functional, cell-based; how it was run: as §2
Mus musculus [15] = test: Antinociceptive activity in icv dosed ICR mouse assessed as warm-water tail-withdrawal latency by tail flick assay in presence of naloxone; format: functional, organism-based
Mus musculus [16] = test: Antinociceptive activity in ICR mouse assessed as warm-water tail-withdrawal latency at 10 nmol, icv by tail flick assay; format: functional
How it was run: (§3)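 Male ICR mice dosed i.c.v. in 5 µL (test compounds in 100% DMSO, morphine in water) under light ether anaesthesia. Tail withdrawal from 55 °C water, 10 s cutoff, tested 10–180 min post-injection. %MPE computed against pre-drug baseline. A50 with 95% confidence limits by linear regression at time of peak effect.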

Mus musculus [17] = test: Antinociceptive activity in icv dosed ICR mouse assessed as warm-water tail-withdrawal latency by tail flick assay; format: functional; how it was run: as §3
Mus musculus [18] = test: Antinociceptive activity in ICR mouse assessed as warm-water tail-withdrawal latency at 1 nmol, icv by tail flick assay; format: functional; how it was run: as §3

SMILES | Activity (Mu-type opioid receptor [1]) | Activity [2] | Ratio Ki (Homo sapiens [3]) | Ratio Ki (Homo sapiens [4]) | pKi [5] | pKi (Mu-type opioid receptor [6]) | pKi [7] | Activity [8] | Ke [9] | Emax [10] | pEC50 [11] | Emax (Mu-type opioid receptor [12]) | pEC50 (Mu-type opioid receptor [13]) | Emax [14] | Activity (Mus musculus [15]) | %max (Mus musculus [16]) | A50 (Mus musculus [17]) | Activity (Mus musculus [17]) | %max (Mus musculus [18])
CO[C@@]12Cc3cc(-c4ccc(Cl)cc4)cnc3[C@@H]3Oc4c(O)ccc5c4[C@@]31CCN(CC1CC1)[C@@H]2C5 | inactive | inactive | 2.8 | 22 | 8.27 | 7.38 | 8.71 |  |  |  |  |  |  |  |  |  |  |  | 
O=C(O[C@@]12Cc3cc(-c4ccc(Cl)cc4)cnc3[C@@H]3Oc4c(O)ccc5c4[C@@]31CCN(CC1CC1)[C@@H]2C5)c1ccccc1 | inactive | inactive | 1.3 | 2.2 | 6.93 | 6.72 | 7.06 | inactive | 218 nM |  |  |  |  |  |  |  |  |  | 
Oc1ccc2c3c1O[C@H]1c4ncc(-c5ccc(Cl)cc5)cc4C[C@@]4(OCc5ccccc5)[C@@H](C2)N(CC2CC2)CC[C@]314 | inactive | inactive | 2.8 | 4.4 | 8.27 | 8.07 | 8.72 |  | 0.64 nM | 15% | 7.57 |  |  |  |  |  |  |  | 
CN1CC[C@]23c4c5ccc(O)c4O[C@H]2c2ncc(-c4ccc(Cl)cc4)cc2C[C@@]3(OC(=O)c2ccccc2)[C@H]1C5 |  | inactive | 6.6 | 4.9 | 6.95 | 7.08 | 7.77 | inactive | 45 nM |  |  | 55% | 5.34 |  |  |  |  |  | 
CN1CC[C@]23c4c5ccc(O)c4O[C@H]2c2ncc(-c4ccc(Cl)cc4)cc2C[C@@]3(OC(=O)Cc2ccccc2)[C@H]1C5 |  |  | 18 | 1.5 | 7.77 | 8.84 | 9.01 |  | 3.38 nM | 36% | 6.96 | 122% | 7.06 | 27% |  |  |  |  | 
O=C(Cc1ccccc1)O[C@@]12Cc3cc(-c4ccc(Cl)cc4)cnc3[C@@H]3Oc4c(O)ccc5c4[C@@]31CCN(CC1CC1)[C@@H]2C5 | inactive | inactive | 2.3 | 0.78 | 8.51 | 8.98 | 8.88 |  | 0.37 nM | 34% | 7.59 |  |  |  |  |  |  |  | 
O=C(CCc1ccccc1)O[C@@]12Cc3cc(-c4ccc(Cl)cc4)cnc3[C@@H]3Oc4c(O)ccc5c4[C@@]31CCN(CC1CC1)[C@@H]2C5 | inactive | inactive | 2.9 | 0.62 | 7.92 | 8.59 | 8.38 |  | 1.86 nM | 25% | 7.89 |  |  |  |  |  |  |  | 
Oc1ccc2c3c1O[C@H]1c4ncc(-c5ccc(Cl)cc5)cc4C[C@@]4(OC/C=C/c5ccccc5)[C@@H](C2)N(CC2CC2)CC[C@]314 | inactive | inactive | 0.89 | 0.81 | 8.48 | 8.52 | 8.43 |  |  |  |  |  |  |  |  |  |  |  | 
CO[C@@]12Cc3cc(-c4ccc(Cl)cc4)cnc3[C@@H]3Oc4c(O)ccc5c4[C@@]31CCN(C)[C@@H]2C5 |  | inactive | 17 | 4.8 | 7.55 | 8.10 | 8.79 |  | 1.6 nM | 36% | 6.20 | 118% | 6.42 |  | inactive | 98% | 1.44 nmol | Dose-dependent effect | 
CN1CC[C@]23c4c5ccc(O)c4O[C@H]2c2ncc(-c4ccc(Cl)cc4)cc2C[C@@]3(OC/C=C/c2ccccc2)[C@H]1C5 |  |  | 1.4 | 0.36 | 8.81 | 9.39 | 8.94 |  |  |  |  | 130% | 8.37 | 84% | inactive |  | 0.23 nmol | Dose-dependent effect | 91%
Oc1ccc2c3c1O[C@H]1c4ncc(-c5ccc(Cl)cc5)cc4C=C4[C@@H](C2)N(CC2CC2)CC[C@]431 | inactive | inactive | 2.2 | 4.8 | 8.22 | 7.89 | 8.57 | inactive | 0.58 nM |  |  |  |  |  |  |  |  |  | 
CN1CC[C@]23c4c5ccc(O)c4O[C@H]2c2ncc(-c4ccc(Cl)cc4)cc2C[C@@]3(OC(=O)CCc2ccccc2)[C@H]1C5 |  |  | 4.6 | 0.98 | 8.36 | 9.03 | 9.02 |  | 1.64 nM | 16% | 6.87 | 105% | 7.32 | 59% |  |  |  |  | 
CN1CC[C@]23c4c5ccc(O)c4O[C@H]2c2ncc(-c4ccc(Cl)cc4)cc2C[C@@]3(OCc2ccccc2)[C@H]1C5 |  |  | 28 | 2.6 | 7.31 | 8.33 | 8.75 |  | 4.54 nM | 32% | 6.67 | 119% | 6.52 | 52% |  |  |  |  | 
